In PubChem BioAssay AID1744 (Vanderbilt High Throughput Screening Facility, 2009):

What follows are compounds tested against Muscarinic acetylcholine receptor M1 (Rattus norvegicus) (UniProt P08482) (assay: agonist potency across muscarinic M1-M5 subtypes, profiling panel, selectivity assay for M1 allosteric modulator project, cell-based, agonist mode (AID 1744)). Conditions: CHO-K1 rat M1, Fluo-4 calcium flux; call rule not given here.
Outline: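 System: CHO-K1 cells stably carrying rat M1 muscarinic receptor. Buffer or medium: Fluo-4 loading buffer at pH 7.4. Doses: compounds alone, agonist mode. Timing: 1 h dye loading, 37 °C. Detection: Fluo-4 fluorescence calcium flux measurement. Controls: maximal acetylcholine signal.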

EC50, active:
CCOC(=O)N1CCC(NCCNC(=O)c2ccc(F)c(F)c2)CC1 211 nM, CCOC(=O)N1CCC(NCCNC(=O)c2ccccc2Cl)CC1 804 nM, CCOC(=O)N1CCC(NCCNC(=O)c2cccc(F)c2)CC1 154 nM, CCOC(=O)N1CCC(NCCNC(=O)c2cccc(OC)c2)CC1 438 nM, CCOC(=O)N1CCC(NCCNC(=O)c2ccccc2)CC1 152 nM, CCOC(=O)N1CCC(NCCNC(=O)c2ccccc2C)CC1 198 nM, CCOC(=O)N1CCC(NCCNC(=O)c2cccs2)CC1 1740 nM, CCOC(=O)N1CCC(NCCNC(=O)c2ccc(F)cc2)CC1 154 nM
